Measurements reported in ChEMBL document CHEMBL4130483, “Leishmanicidal and cytotoxic activity of hederagenin-bistriazolyl derivatives” (Eur J Med Chem, 2017).
pEC50, pIC50: −log10 of the molar value.

Assays:
[1] = Selectivity index, ratio of CC50 for African green monkey BGM cells to IC50 for antileishmanial activity against Leishmania infantum MHOM/BR/70/BH46 intracellular amastigotes infected in canine DH82 cells; format: toxicity, cell-based; conditions: read-out: Ratio CC50/IC50
Procedure, shortened: (§1)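 SI = CC50 in BGM or HepG2 cells (MTT) divided by the intracellular amastigote IC50.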

[2] = Cytotoxicity in human HepG2 cells assessed as reduction in cell viability incubated for 48 hrs by MTT assay; format: cell-based
Procedure, shortened: (§2)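 MTT colorimetric assay with microscopic monitoring. CC50 is the concentration cytotoxic to 50% of BGM or HepG2 cells. Potassium antimonyl tartrate trihydrate was the positive control.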

[3] = Selectivity index, ratio of CC50 for dog DH82 cells to IC50 for antileishmanial activity against Leishmania infantum MHOM/BR/70/BH46 intracellular amastigotes infected in canine DH82 cells; format: toxicity, cell-based; conditions: read-out: Ratio CC50/IC50
Procedure, shortened: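 SI = CC50 in DH82 macrophages (MTT) divided by IC50 against intracellular L. infantum BH46 amastigotes.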

Leishmania infantum [4] = test: Antileishmanial activity against Leishmania infantum MHOM/BR/70/BH46 intracellular amastigotes infected in canine DH82 cells assessed as as inhibition of cell growth incubated for 48 hrs by ELISA method; format: functional, organism-based; conditions: MHOM/BR/70/BH46, DH82, 48 h
Procedure, shortened: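 L. infantum BH46 intracellular amastigotes. Phase II testing at 0.1, 1.0, 10 and 100 μM. IC50 is the concentration inhibiting in vitro growth by 50%, taken from dose-response curves (log concentration vs inhibition) run in four replicates. Potassium antimonyl tartrate trihydrate served as positive control.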

Leishmania infantum [5] = test: Antileishmanial activity against Leishmania infantum MHOM/BR/70/BH46 intracellular amastigotes infected in canine DH82 cells assessed as as inhibition of cell growth at 1000 uM incubated for 48 hrs by ELISA method; format: functional; conditions: MHOM/BR/70/BH46, DH82, 48 h, read-out: GI
[6] = Selectivity index, ratio of CC50 for human HepG2 cells to IC50 for antileishmanial activity against Leishmania infantum MHOM/BR/70/BH46 intracellular amastigotes infected in canine DH82 cells; format: toxicity, cell-based; conditions: read-out: Ratio CC50/IC50; procedure, shortened: as §1
[7] = Cytotoxicity in dog DH82 cells assessed as reduction in cell viability incubated for 48 hrs by MTT assay; format: cell-based, Canis lupus familiaris
Procedure, shortened: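 DH82 canine macrophage viability was monitored microscopically and by MTT colorimetric assay. CC50 is the concentration cytotoxic to 50% of DH82 cells. Potassium antimonyl tartrate trihydrate was the positive control.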

[8] = Cytotoxicity in African green monkey BGM cells assessed as reduction in cell viability incubated for 48 hrs by MTT assay; format: cell-based; conditions: chlorocebus aethiops; procedure, shortened: as §2
Leishmania infantum [9] = test: Antiparasitic activity against Leishmania infantum; format: functional, organism-based
HT-29 [10] = test: Cytotoxicity against human HT-29 cells assessed as reduction in cell viability incubated fro 96 hrs by SRB assay; format: functional, cell-based; conditions: HT-29, 96 h
Procedure, shortened: (§3)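 Sulforhodamine B photometric assay after 96 h treatment. Monolayers were grown in RPMI 1640 with L-glutamine, 10% heat-inactivated FBS and penicillin/streptomycin at 37 °C in humidified 5% CO2. Cut-off was 30 μM, or 60 μM for the parent. EC50 was averaged from at least three independent experiments, each in four replicates. Betulinic acid was the positive standard.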

FaDu = test: Cytotoxicity against human FADU cells assessed as reduction in cell viability incubated fro 96 hrs by SRB assay; format: functional, cell-based
SW-1736 = test: Cytotoxicity against human SW1736 cells assessed as reduction in cell viability incubated fro 96 hrs by SRB assay; format: functional, cell-based; conditions: SW-1736, 96 h; procedure, shortened: as §3
A2780 [11] = test: Cytotoxicity against human A2780 cells assessed as reduction in cell viability incubated fro 96 hrs by SRB assay; format: functional, cell-based; conditions: A2780, 96 h; procedure, shortened: as §3
A-375 = test: Cytotoxicity against human A375 cells assessed as reduction in cell viability incubated fro 96 hrs by SRB assay; format: functional, cell-based; conditions: A-375, 96 h; procedure, shortened: as §3
518A2 = test: Cytotoxicity against human 518A2 cells; format: functional, cell-based
8505C = test: Cytotoxicity against human 8505C cells; format: functional, cell-based
MCF7 = test: Cytotoxicity against human MCF7 cells; format: functional, cell-based
A2780 [12] = test: Cytotoxicity against human A2780 cells; format: functional, cell-based
HT-29 [13] = test: Cytotoxicity against human HT-29 cells; format: functional, cell-based
A549 = test: Cytotoxicity against human A549 cells; format: functional, cell-based

SMILES | inhibition of growth at 1000 µM (Leishmania infantum [5]) [%] | pIC50 (Leishmania infantum [9]) | pEC50 (HT-29 [10]) | pEC50 (FaDu) | pEC50 (SW-1736) | pEC50 (A2780 [11]) | pEC50 (A-375) | also measured
C#CCOC[C@@]1(C)[C@@H]2CC[C@]3(C)[C@H](CC=C4[C@@H]5CC(C)(C)CC[C@]5(C(=O)OCC#C)CC[C@]43C)[C@@]2(C)CC[C@@H]1O | 77.2 | – | – | – | – | – | – | selectivity ratio [1]: 3.5; CC50 at 48 h [2]: 104 µM; selectivity ratio [3]: 9; pIC50 (Leishmania infantum [4]): 4.54; selectivity ratio [6]: 3.7; CC50 at 48 h [7]: 259 µM; CC50 at 48 h [8]: 99 µM
CC1(C)CC[C@]2(C(=O)NCc3cn(Cc4ccc(Cl)cc4)nn3)CC[C@]3(C)C(=CC[C@@H]4[C@@]5(C)CC[C@H](O)[C@@](C)(CO)[C@@H]5CC[C@]43C)[C@@H]2C1 | – | 5.22 to 5.70 | – | – | – | – | – | –
CC1(C)CC[C@]2(C(=O)OCc3cn(Cc4ccc([N+](=O)[O-])cc4)nn3)CC[C@]3(C)C(=CC[C@@H]4[C@@]5(C)CC[C@H](O)[C@@](C)(COCc6cn(Cc7ccc([N+](=O)[O-])cc7)nn6)[C@@H]5CC[C@]43C)[C@@H]2C1 | 58.6 | – | < 4.52 | < 4.52 | < 4.52 | < 4.52 | < 4.52 | selectivity ratio [1]: > 38; CC50 at 48 h [2]: > 1000 µM; selectivity ratio [3]: > 38; pIC50 (Leishmania infantum [4]): 4.59; selectivity ratio [6]: > 38; CC50 at 48 h [7]: > 1000 µM; CC50 at 48 h [8]: > 1000 µM
CC1(C)CC[C@]2(C(=O)OCc3cn(Cc4ccc(F)cc4F)nn3)CC[C@]3(C)C(=CC[C@@H]4[C@@]5(C)CC[C@H](O)[C@@](C)(CO)[C@@H]5CC[C@]43C)[C@@H]2C1 | – | 4.96 | – | – | – | – | – | –
CC1(C)CC[C@]2(C(=O)NCc3cn(Cc4ccccc4[N+](=O)[O-])nn3)CC[C@]3(C)C(=CC[C@@H]4[C@@]5(C)CC[C@H](O)[C@@](C)(CO)[C@@H]5CC[C@]43C)[C@@H]2C1 | – | 5.22 to 5.70 | – | – | – | – | – | –
CC1(C)CC[C@]2(C(=O)O)CC[C@]3(C)C(=CC[C@@H]4[C@@]5(C)CC[C@H](O)[C@@](C)(CO)[C@@H]5CC[C@]43C)[C@@H]2C1 [HEDERAGENIN] | 55.5 | 4.21 | < 4.22 | < 4.22 | < 4.22 | < 4.22 | < 4.22 | selectivity ratio [1]: 0.9; CC50 at 48 h [2]: > 1000 µM; selectivity ratio [3]: > 10; selectivity ratio [6]: > 16.2; CC50 at 48 h [7]: > 1000 µM; CC50 at 48 h [8]: 57 µM
CC1(C)CC[C@]2(C(=O)OCc3cn(Cc4cccc(Cl)c4)nn3)CC[C@]3(C)C(=CC[C@@H]4[C@@]5(C)CC[C@H](O)[C@@](C)(CO)[C@@H]5CC[C@]43C)[C@@H]2C1 | – | – | – | – | – | – | – | pEC50 (518A2): 5.39 to 5.52; pEC50 (8505C): 5.39 to 5.52; pEC50 (MCF7): 5.39 to 5.52; pEC50 (A2780 [12]): 5.39 to 5.52; pEC50 (HT-29 [13]): 5.39 to 5.52; pEC50 (A549): 5.39 to 5.52
CC1(C)CC[C@]2(C(=O)OCc3cn(Cc4cccc(Cl)c4)nn3)CC[C@]3(C)C(=CC[C@@H]4[C@@]5(C)CC[C@H](O)[C@@](C)(COCc6cn(Cc7cccc(Cl)c7)nn6)[C@@H]5CC[C@]43C)[C@@H]2C1 | 41.8 | – | < 4.52 | < 4.52 | < 4.52 | < 4.52 | < 4.52 | –
CC1(C)CC[C@]2(C(=O)OCc3cn(Cc4ccccc4[N+](=O)[O-])nn3)CC[C@]3(C)C(=CC[C@@H]4[C@@]5(C)CC[C@H](O)[C@@](C)(CO)[C@@H]5CC[C@]43C)[C@@H]2C1 | – | 4.47 to 4.49 | – | – | – | – | – | –
CC1(C)CC[C@]2(C(=O)OCc3cn(Cc4cccc(Br)c4)nn3)CC[C@]3(C)C(=CC[C@@H]4[C@@]5(C)CC[C@H](O)[C@@](C)(CO)[C@@H]5CC[C@]43C)[C@@H]2C1 | – | 4.47 to 4.49 | – | – | – | – | – | pEC50 (518A2): 5.39 to 5.52; pEC50 (8505C): 5.39 to 5.52; pEC50 (MCF7): 5.39 to 5.52; pEC50 (A2780 [12]): 5.39 to 5.52; pEC50 (HT-29 [13]): 5.39 to 5.52; pEC50 (A549): 5.39 to 5.52
CC1(C)CC[C@]2(C(=O)OCc3cn(CC(=O)c4ccc5ccccc5c4)nn3)CC[C@]3(C)C(=CC[C@@H]4[C@@]5(C)CC[C@H](O)[C@@](C)(COCc6cn(CC(=O)c7ccc8ccccc8c7)nn6)[C@@H]5CC[C@]43C)[C@@H]2C1 | 71.5 | – | < 4.52 | < 4.52 | < 4.52 | < 4.52 | < 4.52 | –
CC1(C)CC[C@]2(C(=O)OCc3cn(Cc4ccc(F)cc4F)nn3)CC[C@]3(C)C(=CC[C@@H]4[C@@]5(C)CC[C@H](O)[C@@](C)(COCc6cn(Cc7ccc(F)cc7F)nn6)[C@@H]5CC[C@]43C)[C@@H]2C1 | 52.4 | – | < 4.52 | < 4.52 | < 4.52 | < 4.52 | < 4.52 | selectivity ratio [1]: 0.6; CC50 at 48 h [2]: 105 µM; selectivity ratio [3]: 0.9; pIC50 (Leishmania infantum [4]): 3.81; selectivity ratio [6]: 0.7; CC50 at 48 h [7]: 140 µM; CC50 at 48 h [8]: 99.7 µM
CC1(C)CC[C@]2(C(=O)OCc3cn(Cc4ccccc4[N+](=O)[O-])nn3)CC[C@]3(C)C(=CC[C@@H]4[C@@]5(C)CC[C@H](O)[C@@](C)(COCc6cn(Cc7ccccc7[N+](=O)[O-])nn6)[C@@H]5CC[C@]43C)[C@@H]2C1 | 35 | – | < 4.52 | < 4.52 | < 4.52 | < 4.52 | < 4.52 | –
CC1(C)CC[C@]2(C(=O)OCc3cn(Cc4ccccc4Cl)nn3)CC[C@]3(C)C(=CC[C@@H]4[C@@]5(C)CC[C@H](O)[C@@](C)(COCc6cn(Cc7ccccc7Cl)nn6)[C@@H]5CC[C@]43C)[C@@H]2C1 | 4.1 | – | 4.57 | < 4.52 | < 4.52 | < 4.52 | < 4.52 | –
CC1(C)CC[C@]2(C(=O)OCc3cn(Cc4cccc([N+](=O)[O-])c4)nn3)CC[C@]3(C)C(=CC[C@@H]4[C@@]5(C)CC[C@H](O)[C@@](C)(CO)[C@@H]5CC[C@]43C)[C@@H]2C1 | – | – | – | – | – | – | – | pEC50 (518A2): 5.39 to 5.52; pEC50 (8505C): 5.39 to 5.52; pEC50 (MCF7): 5.39 to 5.52; pEC50 (A2780 [12]): 5.39 to 5.52; pEC50 (HT-29 [13]): 5.39 to 5.52; pEC50 (A549): 5.39 to 5.52
CC1(C)CC[C@]2(C(=O)OCc3cn(Cc4cccc(Br)c4)nn3)CC[C@]3(C)C(=CC[C@@H]4[C@@]5(C)CC[C@H](O)[C@@](C)(COCc6cn(Cc7cccc(Br)c7)nn6)[C@@H]5CC[C@]43C)[C@@H]2C1 | 7.8 | – | < 4.52 | < 4.52 | < 4.52 | < 4.52 | < 4.52 | –
